Data reported in ChEMBL document CHEMBL4699622, “Structural and Functional Study of the Klebsiella pneumoniae VapBC Toxin-Antitoxin System, Including the Development of an Inhibitor That Activates VapC” (J Med Chem, 2020).
Active and inactive are the calls of the source. The rule behind the calls is not given here. Residues, ends and D or L forms follow the SMILES beside them.

How the values were obtained:
[1] = Binding affinity to Klebsiella pneumoniae MGH78578 N-terminal His6-tagged VapC expressed in Escherichia coli BL21(DE3) by isothermal titration calorimetry
How it was run: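 Isothermal titration calorimetry was run at 25 °C with VapC, quantified by A280. Background was subtracted and the data were fitted to a single-site binding model.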

[2] = Inhibition of Klebsiella pneumoniae MGH78578 N-terminal His6-tagged VapB/C expressed in Escherichia coli BL21(DE3) protein-protein interaction assessed as activation of VapC-mediated RNAase activity measured after 1 hr using fluorophore-labelled RNA by spectrofluorimetric method
How it was run: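 Small molecule (1, 3.16 and 10 μM) was added to 10 μM VapBC complex. The complex was EDTA-stripped and Mg²⁺-reloaded, with 40 U RNase inhibitor, in 20 mM HEPES pH 7.5 and 400 mM NaCl with 5 pM final quenched RNA. RNase fluorescence was monitored for 1 h at ex 490/em 520 nm. Activity was expressed relative to free VapC. Screening was done in triplicate.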

[3] = test system: Klebsiella pneumoniae; test: Binding affinity to Klebsiella pneumoniae MGH78578 N-terminal His6-tagged VapC expressed in Escherichia coli BL21(DE3) assessed as increase in RNAase activity measured after 1 hr using fluorophore-labelled RNA by spectrofluorimetric method
How it was run: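 Free VapC (10 μM) was stripped of metals with 10 mM EDTA, then exchanged into purification buffer with 10 mM Mg²⁺. It was incubated without the VapB partner, with 40 U RNase inhibitor, in 20 mM HEPES pH 7.5 and 400 mM NaCl with quenched fluorophore-labelled RNA (5 pM final). Fluorescence was followed for 1 h at ex 490/em 520 nm.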

[4] = test system: Klebsiella pneumoniae; test: Inhibition of Klebsiella pneumoniae MGH78578 N-terminal His6-tagged VapB/C expressed in Escherichia coli BL21(DE3) protein-protein interaction assessed as activation of VapC-mediated RNAase activity at 100 uM measured after 1 hr using fluorophore-labelled RNA by spectrofluorimetric method
How it was run: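 Peptide (100 μM) was added to purified VapBC complex (10 μM), pretreated with 10 mM EDTA and then 10 mM Mg²⁺. The reaction used 40 U RNase inhibitor, 20 mM HEPES pH 7.5, 400 mM NaCl and 5 pM final fluorophore/quencher RNA. RFU from released VapC was read over 1 h at ex 490/em 520 nm. Mean of three independent replicates ± SD.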

SMILES	Kd [1] [µM]	IC50 [2] [µM]	Activity [3]	inhibition [4]
NC(=O)NC(=O)CCN1CCC(C(=O)c2ccc(O)cc2)CC1	0.022	0.42	inactive	–
CCC1Oc2cc(S(=O)(=O)N3CCCC(C(=O)Nc4ccc(F)cc4)C3)c(C)cc2NC1=O (configuration not stated)	0.022	0.4	inactive	–
CC[C@H](C)[C@H](NC(=O)[C@H](CC(C)C)NC(=O)[C@@H](NC(=O)[C@H](CC(N)=O)NC(=O)[C@@H](NC(=O)[C@@H](N)CC(=O)O)[C@@H](C)O)[C@@H](C)CC)C(=O)N[C@@H](CC(=O)O)C(=O)N[C@@H](CC(C)C)C(=O)N[C@@H](Cc1ccccc1)C(=O)O (H-DTNILIDLF-OH)	–	–	–	Active
CC[C@H](C)[C@H](NC(=O)[C@H](CC(C)C)NC(=O)[C@@H](NC(=O)[C@H](CC(N)=O)NC(=O)[C@@H](NC(=O)[C@@H](N)CC(=O)O)[C@@H](C)O)[C@@H](C)CC)C(=O)N[C@@H](CC(=O)O)C(=O)N[C@@H](CC(C)C)C(=O)N[C@@H](Cc1ccccc1)C(=O)N[C@@H](CO)C(=O)O (H-DTNILIDLFS-OH)	–	–	–	Active
CSCC[C@H](NC(=O)CN)C(=O)N[C@@H](CCC(=O)O)C(=O)N[C@@H](C)C(=O)N[C@@H](C)C(=O)N[C@@H](CCCNC(=N)N)C(=O)N[C@@H](CCC(N)=O)C(=O)N[C@@H](CC(C)C)C(=O)O (H-GMEAARQL-OH)	–	–	Active	–
CSCC[C@H](NC(=O)CN)C(=O)N[C@@H](CCC(=O)O)C(=O)N[C@@H](C)C(=O)N[C@@H](CCC(N)=O)C(=O)N[C@@H](CCCNC(=N)N)C(=O)N[C@@H](CCC(N)=O)C(=O)N[C@@H](CC(C)C)C(=O)O (H-GMEAQRQL-OH)	0.17	–	Active	Active
CSCC[C@H](NC(=O)CN)C(=O)N[C@@H](CCC(=O)O)C(=O)N[C@@H](Cc1ccc(O)cc1)C(=O)N[C@@H](C)C(=O)N[C@@H](CCCNC(=N)N)C(=O)N[C@@H](CCC(N)=O)C(=O)N[C@@H](CC(C)C)C(=O)O (H-GMEYARQL-OH)	0.15	–	Active	Active
CSCC[C@H](NC(=O)CN)C(=O)N[C@@H](CCC(=O)O)C(=O)N[C@@H](Cc1ccc(O)cc1)C(=O)N[C@@H](CCC(N)=O)C(=O)N[C@@H](CCCNC(=N)N)C(=O)N[C@@H](CCC(N)=O)C(=O)N[C@@H](CC(C)C)C(=O)O (H-GMEYQRQL-OH)	0.11	–	Active	Active
CSCC[C@H](NC(=O)CN)C(=O)N[C@@H](CCC(=O)O)C(=O)N[C@@H](Cc1ccc(O)cc1)C(=O)N[C@@H](CCC(N)=O)C(=O)N[C@@H](CCCNC(=N)N)C(=O)N[C@@H](CCC(N)=O)C(=O)N[C@@H](CC(C)C)C(=O)N[C@@H](CCCNC(=N)N)C(=O)O (H-GMEYQRQLR-OH)	–	–	Active	–
CSCC[C@H](NC(=O)CN)C(=O)N[C@@H](CCC(=O)O)C(=O)N[C@@H](Cc1ccc(O)cc1)C(=O)N[C@@H](CCC(N)=O)C(=O)N[C@@H](CCCNC(=N)N)C(=O)N[C@@H](CCC(N)=O)C(=O)N[C@@H](CC(C)C)C(=O)N[C@@H](CCCNC(=N)N)C(=O)N[C@@H](CCCCN)C(=O)O (H-GMEYQRQLRK-OH)	–	–	Active	–
CC[C@H](C)[C@H](NC(=O)[C@H](CC(C)C)NC(=O)[C@@H](NC(=O)[C@H](CC(N)=O)NC(=O)[C@@H](N)[C@@H](C)O)[C@@H](C)CC)C(=O)N[C@@H](CC(=O)O)C(=O)N[C@@H](CC(C)C)C(=O)N[C@@H](Cc1ccccc1)C(=O)O (H-TNILIDLF-OH)	–	–	–	Active
CC[C@H](C)[C@H](NC(=O)[C@H](CC(C)C)NC(=O)[C@@H](NC(=O)[C@H](CC(N)=O)NC(=O)[C@@H](N)[C@@H](C)O)[C@@H](C)CC)C(=O)N[C@@H](CC(=O)O)C(=O)N[C@@H](CC(C)C)C(=O)N[C@@H](Cc1ccccc1)C(=O)N[C@@H](CO)C(=O)O (H-TNILIDLFS-OH)	–	–	–	Active
